The results in this text go back to BindingDB's records for doi:10.1016/j.ejmech.2011.01.016 (National Institute of Pharmaceutical Education and Research, 2011).

SMILES strings stand for the structures.

As usually defined, the IC50 is the point on the concentration scale where inhibition reaches its midpoint.

The target of the assay is Reverse transcriptase (Human immunodeficiency virus 1, UniProt Q9WKE8). Nature of the assay: Inhibition of Human immunodeficiency virus 1 NL4.3 reverse transcriptase activity. The method, boiled down: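 Colorimetric HIV-1 reverse transcriptase inhibition assay run with a commercial RT assay kit per the manufacturer's protocol; nevirapine positive control; IC50 determined.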
Turning to `COc1ccc2cc3[n+](cc2c1OC)CCc1cc2c(cc1-3)OCO2` [Berberinechloride], the IC50 stood at 297 µM.

`COc1cc2c(cc1O)CC[n+]1cc3c(OC)c(OC)ccc3cc1-2` [jatrorrhizine] came in with an IC50 of 209 µM.

For the molecule `COc1cc2c(cc1O)-c1cc3ccc(OC)c(OC)c3c[n+]1CC2` [2-hydroxy-3,9,10-trimethoxy-5,6-dihydroisoquino[3,2-a]isoquinolinium], the half-inhibitory concentration (IC50) worked out at 171 µM.
